In brackets after ≈: the same amount, converted by molar mass. Square brackets hold non-standard residues; d marks the D form. Peptide text beside a SMILES is read from it. Gly(N-(CH2)6NH2) = NCCCCCCNCC(=O)O; Nspe = C[C@H](NCC(=O)O)c1ccccc1; NhArg = N=C(N)NCCCCNCC(=O)O; Nphe = O=C(O)CNCc1ccccc1
How the values were obtained:
[1] = Cytotoxicity against human HaCaT cells assessed as reduction in cell viability pretreated for 1 hr followed by DMEM addition measured after 24 hrs by alamar blue assay; type: cell-based; settings: read-out: ED50
Summary of the method: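 HaCaT keratinocytes are grown in DMEM high glucose with 10% FBS and 1% P/S and seeded at 2x10^4 cells/well 24 h before treatment. Compound dilution series run 2–100 µM (5 mM DMSO stocks) in 50 µL for 1 h, then medium is added for 24 h at 37 °C, 5% CO2. alamarBlue is read after 1 h (Ex 540/Em 620). Triplicate, ≥2 occasions; ED50 from dose-response; amphotericin B positive control.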

[2] = Cytotoxicity against human HepG2 cells assessed as reduction in cell viability pretreated for 1 hr followed by DMEM addition measured after 24 hrs by alamar blue assay; type: cell-based; settings: read-out: ED50
Summary of the method: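 HepG2 cells are kept in DMEM high glucose with 10% heat-inactivated FBS and 1% P/S at 37 °C, 5% CO2, and seeded at 2x10^4 cells/well one day ahead. They are exposed to compounds (100 to 3 µM, from 5 mM DMSO stocks) in 50 µL for 1 h. Medium is then added and cells incubated 24 h. alamarBlue is read after 2 h (Ex 560/Em 600). Triplicate on ≥2 occasions; ED50 from dose-response; DMSO negative control.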

Pseudomonas aeruginosa = experiment: Antibacterial activity against Pseudomonas aeruginosa PAO1 ATCC 15692 incubated for 16 hrs under shaking condition; type: functional; settings: PAO1 ATCC 15692, 16 h
Summary of the method: (§1)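 Broth microdilution (Andrews method) in Iso-sensitest broth. Overnight cultures are adjusted to A650 0.07 (0.5 McFarland) and diluted ten-fold. Compounds come from 5 mM DMSO stocks, 2-fold serially diluted, final 2–100 μM in a 1:1 inoculum:compound mix. Incubation is 37 °C for 16 h with shaking. MIC is the lowest concentration giving complete growth inhibition, read by absorbance; triplicate.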

Staphylococcus aureus = experiment: Antibacterial activity against Staphylococcus aureus 3R7089 strain Oxford/ATCC 9144 incubated for 16 hrs under shaking condition; type: functional; settings: 3R7089 strain Oxford/ATCC 9144, 16 h; summary of the method: as §1
[3] = Selectivity index, ratio of ED50 for human HaCaT cells to MIC for Escherichia coli K-12 W3110 ATCC 27325; type: toxicity; settings: read-out: Selectivity Index
[4] = Selectivity index, ratio of ED50 for human HaCaT cells to MIC for Pseudomonas aeruginosa PAO1 ATCC 15692; type: toxicity; settings: read-out: Selectivity Index
[5] = Selectivity index, ratio of ED50 for human HaCaT cells to MIC for Staphylococcus aureus 3R7089 strain Oxford/ATCC 9144; type: toxicity; settings: read-out: Selectivity Index
[6] = Selectivity index, ratio of ED50 for human HaCaT cells to MIC for Staphylococcus epidermidis clinical isolate; type: toxicity; settings: read-out: Selectivity Index
[7] = Selectivity index, ratio of ED50 for human HepG2 cells to MIC for Escherichia coli K-12 W3110 ATCC 27325; type: toxicity; settings: read-out: Selectivity Index
[8] = Selectivity index, ratio of ED50 for human HepG2 cells to MIC for Pseudomonas aeruginosa PAO1 ATCC 15692; type: toxicity; settings: read-out: Selectivity Index
[9] = Selectivity index, ratio of ED50 for human HepG2 cells to MIC for Staphylococcus aureus 3R7089 strain Oxford/ATCC 9144; type: toxicity; settings: read-out: Selectivity Index
[10] = Selectivity index, ratio of ED50 for human HepG2 cells to MIC for Staphylococcus epidermidis clinical isolate; type: toxicity; settings: read-out: Selectivity Index
[11] = test system: Staphylococcus epidermidis; experiment: Antibacterial activity against Staphylococcus epidermidis clinical isolate incubated for 16 hrs under shaking condition; type: functional; summary of the method: as §1

Work on `C[C@H](c1ccccc1)N(CC(N)=O)C(=O)CN(C(=O)CN(CCCCN)C(=O)CN(C(=O)CN(C(=O)CN(CCCCN)C(=O)CN(C(=O)CN(C(=O)CNCCCCN)[C@H](C)c1ccccc1)[C@@H](C)c1ccccc1)[C@H](C)c1ccccc1)[C@@H](C)c1ccccc1)[C@H](C)c1ccccc1` (stereo in doubt) yielded a CC50 at 24 h [1] of over 100 µM, a CC50 at 24 h [2] of over 100 µM and an MIC (Pseudomonas aeruginosa) of over 100 µM. The MIC (Staphylococcus aureus) was 2 µM (≈ 2.74 µg/mL), the selectivity ratio [3] was 8 and the selectivity ratio [4] was 1. For the same compound, the selectivity ratio [5] was 50, the selectivity ratio [6] was 50 and the selectivity ratio [7] was 8. It also gave a selectivity ratio [8] of 1, a selectivity ratio [9] of 50 and a selectivity ratio [10] of 50.

For `C[C@@H](c1ccccc1)N(CC(N)=O)C(=O)CN(C(=O)CN(CCCCCCN)C(=O)CN(C(=O)CN(C(=O)CN(CCCCCCN)C(=O)CN(C(=O)CN(C(=O)CNCCCCCCN)[C@@H](C)c1ccccc1)[C@@H](C)c1ccccc1)[C@@H](C)c1ccccc1)[C@@H](C)c1ccccc1)[C@@H](C)c1ccccc1` (H-[Gly(N-(CH2)6NH2)][Nspe][Nspe][Gly(N-(CH2)6NH2)][Nspe][Nspe][Gly(N-(CH2)6NH2)][Nspe][Nspe]-NH2), the CC50 at 24 h [1] was over 100 µM, the CC50 at 24 h [2] was over 100 µM and the MIC (Pseudomonas aeruginosa) was over 100 µM. It also gave an MIC (Staphylococcus aureus) of 3 µM (≈ 4.36 µg/mL), an MIC [11] of 2 µM (≈ 2.91 µg/mL) and a selectivity ratio [3] of 4. It also gave a selectivity ratio [4] of 1, a selectivity ratio [5] of 33 and a selectivity ratio [6] of 50. It also gave a selectivity ratio [7] of 4, a selectivity ratio [8] of 1 and a selectivity ratio [9] of 33. The selectivity ratio [10] was 50.

Compound `CC(c1ccccc1)N(CC(=O)N(CCCCN)CC(=O)N(CC(=O)N(CC(=O)N(CCCCN)CC(=O)N(CC(=O)N(CC(N)=O)[C@@H](C)c1ccccc1)[C@@H](C)c1ccccc1)Cc1ccc(F)cc1)Cc1ccc(F)cc1)C(=O)CN(C(=O)CNCCCCN)[C@@H](C)c1ccccc1` (single isomer, unassigned) has a CC50 at 24 h [1] of 65 µM, a CC50 at 24 h [2] of 43 µM and an MIC (Staphylococcus aureus) of 3 µM (≈ 4.13 µg/mL). For the same compound, the MIC [11] was 2 µM (≈ 2.75 µg/mL), the selectivity ratio [3] was 5 and the selectivity ratio [4] was 3. For the same compound, the selectivity ratio [5] was 22, the selectivity ratio [6] was 33 and the selectivity ratio [7] was 3. The selectivity ratio [9] was 14 and the selectivity ratio [10] was 22.

`NCCCCNCC(=O)N(CC(=O)N(CC(=O)N(CCCCN)CC(=O)N(CC(=O)N(CC(=O)N(CCCCN)CC(=O)N(CC(=O)N(CC(=O)N(CCCCN)CC(=O)N(CC(=O)N(CC(N)=O)Cc1cccc(F)c1)Cc1cccc(F)c1)Cc1cccc(F)c1)Cc1cccc(F)c1)Cc1cccc(F)c1)Cc1cccc(F)c1)Cc1cccc(F)c1)Cc1cccc(F)c1` showed a selectivity ratio [3] of 1, a selectivity ratio [4] of 1 and a selectivity ratio [5] of 4. The selectivity ratio [6] was 8, the selectivity ratio [7] was 1 and the selectivity ratio [8] was 1. For the same compound, the selectivity ratio [9] was 3 and the selectivity ratio [10] was 6.

`C[C@@H](c1ccccc1)N(CC(N)=O)C(=O)CN(C(=O)CN(CCCCCCN)C(=O)CN(C(=O)CN(C(=O)CNCCCCCCN)[C@@H](C)c1ccccc1)[C@@H](C)c1ccccc1)[C@@H](C)c1ccccc1` gave a CC50 at 24 h [1] of over 100 µM, a CC50 at 24 h [2] of over 100 µM and an MIC (Pseudomonas aeruginosa) of over 100 µM. It also gave an MIC (Staphylococcus aureus) of over 100 µM, an MIC [11] of 25 µM (≈ 24.4 µg/mL) and a selectivity ratio [3] of 1. The selectivity ratio [4] was 1, the selectivity ratio [5] was 1 and the selectivity ratio [6] was 4. It also gave a selectivity ratio [7] of 1, a selectivity ratio [8] of 1 and a selectivity ratio [9] of 1. It also gave a selectivity ratio [10] of 4.

For `NCCCCCCNCC(=O)N(CC(=O)N(CC(=O)N(CCCCCCN)CC(=O)N(CC(=O)N(CC(=O)N(CCCCCCN)CC(=O)N(CC(=O)N(CC(=O)N(CCCCCCN)CC(=O)N(CC(=O)N(CC(N)=O)Cc1ccccc1)Cc1ccccc1)Cc1ccccc1)Cc1ccccc1)Cc1ccccc1)Cc1ccccc1)Cc1ccccc1)Cc1ccccc1` (H-[Gly(N-(CH2)6NH2)][Nphe][Nphe][Gly(N-(CH2)6NH2)][Nphe][Nphe][Gly(N-(CH2)6NH2)][Nphe][Nphe][Gly(N-(CH2)6NH2)][Nphe][Nphe]-NH2), the CC50 at 24 h [1] was over 100 µM, the CC50 at 24 h [2] was over 100 µM and the MIC (Pseudomonas aeruginosa) was over 100 µM. The MIC (Staphylococcus aureus) was 2 µM (≈ 3.64 µg/mL), the MIC [11] was 6 µM (≈ 10.9 µg/mL) and the selectivity ratio [3] was 8. The selectivity ratio [4] was 1, the selectivity ratio [5] was 50 and the selectivity ratio [6] was 17. The selectivity ratio [7] was 8, the selectivity ratio [8] was 1 and the selectivity ratio [9] was 50. For the same compound, the selectivity ratio [10] was 17.

Work on `NCCCCNCC(=O)N(CC(=O)N(CC(=O)N(CCCCN)CC(=O)N(CC(=O)N(CC(=O)N(CCCCN)CC(=O)N(CC(=O)N(CC(N)=O)Cc1cccc(F)c1)Cc1cccc(F)c1)Cc1cccc(F)c1)Cc1cccc(F)c1)Cc1cccc(F)c1)Cc1cccc(F)c1` yielded a selectivity ratio [3] of 5, a selectivity ratio [4] of 3 and a selectivity ratio [5] of 11. The selectivity ratio [6] was 32, the selectivity ratio [7] was 3 and the selectivity ratio [8] was 2. The selectivity ratio [9] was 7 and the selectivity ratio [10] was 22.

Work on `C[C@@H](c1ccccc1)N(CC(N)=O)C(=O)CN(C(=O)CN(CCCCNC(=N)N)C(=O)CN(C(=O)CN(C(=O)CN(CCCCNC(=N)N)C(=O)CN(C(=O)CN(C(=O)CN(CCCCNC(=N)N)C(=O)CN(C(=O)CN(C(=O)CNCCCCNC(=N)N)[C@@H](C)c1ccccc1)[C@@H](C)c1ccccc1)[C@@H](C)c1ccccc1)[C@@H](C)c1ccccc1)[C@@H](C)c1ccccc1)[C@@H](C)c1ccccc1)[C@@H](C)c1ccccc1` (H-[NhArg][Nspe][Nspe][NhArg][Nspe][Nspe][NhArg][Nspe][Nspe][NhArg][Nspe][Nspe]-NH2) yielded a CC50 at 24 h [1] of 20 µM, a selectivity ratio [3] of 3 and a selectivity ratio [4] of 2. It also gave a selectivity ratio [5] of 20, a selectivity ratio [6] of 20 and a selectivity ratio [7] of 2. The selectivity ratio [8] was 1, the selectivity ratio [9] was 12 and the selectivity ratio [10] was 12.

With `CC(c1ccccc1)N(CC(=O)N(CCCCN)CC(=O)N(CC(=O)N(CC(=O)N(CCCCN)CC(=O)N(CC(=O)N(CC(N)=O)[C@@H](C)c1ccccc1)Cc1ccc(F)cc1)C(C)c1ccccc1)Cc1ccc(F)cc1)C(=O)CN(Cc1ccc(F)cc1)C(=O)CNCCCCN` (single isomer, unassigned) the CC50 at 24 h [1] was 52 µM, the CC50 at 24 h [2] was 36 µM and the MIC (Staphylococcus aureus) was 3 µM (≈ 4.14 µg/mL). It also gave an MIC [11] of 2 µM (≈ 2.76 µg/mL), a selectivity ratio [3] of 2 and a selectivity ratio [5] of 17. For the same compound, the selectivity ratio [6] was 26, the selectivity ratio [9] was 12 and the selectivity ratio [10] was 18.

Work on `NCCCCNCC(=O)N(CC(=O)N(CC(=O)N(CCCCN)CC(=O)N(CC(=O)N(CC(=O)N(CCCCN)CC(=O)N(CC(=O)N(CC(N)=O)Cc1ccccc1)Cc1ccccc1)Cc1ccccc1)Cc1ccccc1)Cc1ccccc1)Cc1ccccc1` yielded a CC50 at 24 h [1] of over 100 µM, a CC50 at 24 h [2] of over 100 µM and an MIC (Pseudomonas aeruginosa) of over 100 µM. The selectivity ratio [3] was 2, the selectivity ratio [4] was 1 and the selectivity ratio [5] was 4. The selectivity ratio [6] was 17, the selectivity ratio [7] was 2 and the selectivity ratio [8] was 1. It also gave a selectivity ratio [9] of 4 and a selectivity ratio [10] of 17.

For `CC(c1ccccc1)N(CC(=O)N(CCN)CC(=O)N(CC(=O)N(CC(=O)N(CCN)CC(=O)N(CC(=O)N(CC(N)=O)[C@@H](C)c1ccccc1)[C@@H](C)c1ccccc1)C(C)c1ccccc1)[C@@H](C)c1ccccc1)C(=O)CN(C(=O)CNCCN)C(C)c1ccccc1` (single isomer, unassigned), the CC50 at 24 h [1] was over 100 µM, the CC50 at 24 h [2] was over 100 µM and the MIC (Pseudomonas aeruginosa) was over 100 µM. For the same compound, the MIC (Staphylococcus aureus) was 2 µM (≈ 2.57 µg/mL), the selectivity ratio [3] was 4 and the selectivity ratio [4] was 1. The selectivity ratio [5] was 50, the selectivity ratio [6] was 8 and the selectivity ratio [7] was 4. The selectivity ratio [8] was 1, the selectivity ratio [9] was 50 and the selectivity ratio [10] was 8.

Reference: ChEMBL document CHEMBL4261490, “Exploring the links between peptoid antibacterial activity and toxicity” (Medchemcomm, 2017)
